Measured values published in ChEMBL document CHEMBL4219118, “Cathepsin B inhibitors: Further exploration of the nitroxoline core” (Bioorg Med Chem Lett, 2018).
Blank lines part the entries; values can stand above or below the compound they belong to. Calls of active or inactive are those of the source. No cut-off for these calls is given here.

Columns and labels:
[1] = target: T1, Cathepsin B (Homo sapiens, UniProt P07858); test: Inhibition of recombinant human cathepsin B endopeptidase activity assessed as inhibitory constant for enzyme-inhibitor complex using Z-Arg-Arg-AMC as substrate in presence of pH 4.5 acetate buffer by fluorescence assay
In short: (§1)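 Recombinant cathepsin B endopeptidase activity assayed with the small substrate Z-Arg-Arg-AMC at pH 4.5. Acidic conditions chosen to shift the enzyme toward the closed (exopeptidase) conformation. Ki reported.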

[2] = target: T1, Cathepsin B; test: Uncompetitive inhibition of recombinant human cathepsin B endopeptidase activity assessed as inhibitory constant for enzyme-substrate-inhibitor complex using Z-Arg-Arg-AMC as substrate in presence of pH 6 phosphate buffer by fluorescence assay
[3] = target: T1, Cathepsin B; test: Uncompetitive inhibition of recombinant human cathepsin B exopeptidase activity assessed as inhibitory constant for enzyme-substrate-inhibitor complex using Abz-Gly-Ile-Val-Arg-Ala-Lys(Dnp)-OH as substrate in presence of pH 5 acetate buffer by fluorescence assay
[4] = target: T1, Cathepsin B; test: Inhibition of recombinant human cathepsin B endopeptidase activity assessed as inhibitory constant for enzyme-substrate-inhibitor complex using Z-Arg-Arg-AMC as substrate in presence of pH 6 phosphate buffer by fluorescence assay
[5] = target: T1, Cathepsin B; test: Mixed inhibition of recombinant human cathepsin B endopeptidase activity assessed as inhibitory constant for enzyme-inhibitor complex using Z-Arg-Arg-AMC as substrate in presence of pH 6 phosphate buffer by fluorescence assay
[6] = target: T1, Cathepsin B; test: Mixed inhibition of recombinant human cathepsin B endopeptidase activity assessed as inhibitory constant for enzyme-substrate-inhibitor complex using Z-Arg-Arg-AMC as substrate in presence of pH 6 phosphate buffer by fluorescence assay
[7] = target: T1, Cathepsin B; test: Non-competitive inhibition of recombinant human cathepsin B exopeptidase activity assessed as inhibitory constant for enzyme-substrate-inhibitor complex using Abz-Gly-Ile-Val-Arg-Ala-Lys(Dnp)-OH as substrate in presence of pH 5 acetate buffer by fluorescence assay
[8] = target: T1, Cathepsin B; test: Non-competitive inhibition of recombinant human cathepsin B exopeptidase activity assessed as inhibitory constant for enzyme-inhibitor complex using Abz-Gly-Ile-Val-Arg-Ala-Lys(Dnp)-OH as substrate in presence of pH 5 acetate buffer by fluorescence assay
[9] = target: T1, Cathepsin B; test: Mixed inhibition of recombinant human cathepsin B exopeptidase activity assessed as inhibitory constant for enzyme-inhibitor complex using Abz-Gly-Ile-Val-Arg-Ala-Lys(Dnp)-OH as substrate in presence of pH 5 acetate buffer by fluorescence assay
[10] = target: T1, Cathepsin B; test: Mixed inhibition of recombinant human cathepsin B exopeptidase activity assessed as inhibitory constant for enzyme-substrate-inhibitor complex using Abz-Gly-Ile-Val-Arg-Ala-Lys(Dnp)-OH as substrate in presence of pH 5 acetate buffer by fluorescence assay
[11] = target: T1, Cathepsin B; test: Non-competitive inhibition of recombinant human cathepsin B endopeptidase activity assessed as inhibitory constant for enzyme-substrate-inhibitor complex using Z-Arg-Arg-AMC as substrate in presence of pH 6 phosphate buffer by fluorescence assay
[12] = target: T1, Cathepsin B; test: Non-competitive inhibition of recombinant human cathepsin B endopeptidase activity assessed as inhibitory constant for enzyme-inhibitor complex using Z-Arg-Arg-AMC as substrate in presence of pH 6 phosphate buffer by fluorescence assay
[13] = target: T1, Cathepsin B; test: Competitive inhibition of recombinant human cathepsin B endopeptidase activity assessed as inhibitory constant for enzyme-inhibitor complex using Z-Arg-Arg-AMC as substrate in presence of pH 4.5 acetate buffer by fluorescence assay; conditions: read-out: Ki; in short: as §1
[14] = target: T1, Cathepsin B; test: Inhibition of recombinant human cathepsin B endopeptidase activity assessed as residual activity at 50 uM using Z-Arg-Arg-AMC as substrate in presence of pH 6 phosphate buffer by fluorescence assay relative to control
[15] = target: T1, Cathepsin B; test: Inhibition of recombinant human cathepsin B exopeptidase activity assessed as residual activity at 50 uM using Abz-Gly-Ile-Val-Arg-Ala-Lys(Dnp)-OH as substrate in presence of pH 5 acetate buffer by fluorescence assay relative to control
[16] = test system: MCF-10A-neoT; test: Cytotoxicity against human MCF10AneoT cells assessed as decrease in cell viability after 72 hrs by MTS assay; format: cell-based
[17] = target: T1, Cathepsin B; test: Inhibition of cathepsin B in human MCF-10A neoT cells assessed as proteolysis of extracellular membrane by measuring decrease in intracellular degradation of DQ-collagen 4 at 50 uM incubated for 2 hrs followed by DQ-collagen addition measured for 2 hrs by propidium iodide staining based flow cytometry relative to control; format: cell-based
In short: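 MCF-10A neoT cells (6 × 10⁴) treated with compound or DMSO. Intracellular DQ-collagen IV degradation measured by flow cytometry, with unlabeled cells as background. Reduction expressed versus DMSO. Mean of n = 3, run in duplicate.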

[18] = target: T1, Cathepsin B; test: Inhibition of cathepsin B in human MCF-10A neoT cells assessed as proteolysis of extracellular membrane by measuring decrease in extracellular degradation of DQ-collagen 4 at 5 uM incubated for 6 hrs measured for 2 hrs by fluorescence based spectrofluorimetric assay relative to control; format: cell-based
In short: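 MCF-10A neoT cells (5 × 10⁴) incubated with DQ-collagen IV in the presence of compound or DMSO. Extracellular degradation product read by spectrofluorimetry. Mean of n = 3, six replicates per experiment.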

[19] = test system: U-87 MG; test: Cytotoxicity against human U87MG cells assessed as decrease in cell viability after 72 hrs by MTS assay; format: cell-based; conditions: u-87mg atcc

SMILES: N#CCN(Cc1ccccc1)C(=O)c1ccc2c([N+](=O)[O-])ccc(O)c2n1
- Ki [9]: 156 µM
- Ki [10]: 18 µM
- Ki [2]: 34 µM

SMILES: N#Cc1ccc2c([N+](=O)[O-])cc([N+](=O)[O-])c(O)c2n1
- Ki [7]: 192 µM
- Ki [2]: 39 µM
- Ki [8]: 192 µM

SMILES: O=[N+]([O-])c1ccc(O)c2ncccc12
- Activity [14]: 21.9%
- Activity [15]: 24.7%

SMILES: CC(=O)c1ccc(-c2cc(-c3ccc([N+](=O)[O-])c4cccnc34)c(-c3ccc(C(C)=O)cc3)o2)cc1
- Ki [1]: Not Active
- Ki [2]: 39 µM
- Ki [3]: 13 µM
- Ki [4]: Not Active

SMILES: N#CCN(Cc1ccccc1)C(=O)c1ccc2c([N+](=O)[O-])cc([N+](=O)[O-])c(O)c2n1
- Ki [9]: 154 µM
- Activity [16]: Non-Toxic
- Ki [10]: 35 µM
- inhibition [17]: inactive
- inhibition [18]: Active
- Ki [2]: 9 µM
- Ki [13]: 163 µM
- Activity [19]: Non-Toxic

The remaining lines, values ahead:

- Ki [1]: Not Active
- Ki [2]: 46 µM
- Ki [3]: 11 µM
- Ki [4]: Not Active
SMILES: CC(=O)c1ccc(-c2occc2-c2ccc([N+](=O)[O-])c3cccnc23)cc1

- Ki [5]: 157 µM
- Ki [6]: 66 µM
- Ki [7]: 154 µM
- Ki [8]: 154 µM
SMILES: N#CC1(NC(=O)c2ccc3c([N+](=O)[O-])ccc(O)c3n2)CC1

- Ki [9]: 118 µM
- Ki [10]: 22 µM
- Ki [11]: 323 µM
- Ki [12]: 323 µM
SMILES: COCCCOc1cc(-c2ccc([N+](=O)[O-])c3cccnc23)ccc1OC

- Ki [9]: 201 µM
- Ki [10]: 34 µM
- Ki [13]: 29 µM
- Ki [11]: 160 µM
- Ki [12]: 160 µM
SMILES: N#CCNC(=O)c1ccc2c([N+](=O)[O-])cc([N+](=O)[O-])c(O)c2n1

- Ki [5]: 200 µM
- Ki [6]: 41 µM
- Ki [7]: 181 µM
- Ki [8]: 181 µM
SMILES: COCCN(CC1CCN(Cc2nc3ccccc3s2)CC1)C(=O)c1cc([N+](=O)[O-])c2cccnc2c1O

- Ki [5]: 143 µM
- Ki [6]: 94 µM
- Ki [7]: 162 µM
- Ki [8]: 162 µM
SMILES: CC1CCN(C(=O)c2cc([N+](=O)[O-])c3cccnc3c2O)CC1
